Source: PubChem
The full list was thinned out, with hits kept by preference.
T cruzi growth-1 = T. cruzi intracellular proliferation inhibitors, primary screen, cell-based, beta-gal Tulahuen parasites, NIH3T3 host, luminescence; T. cruzi beta-gal in NIH3T3, GalScreen luminescence, 90 h; inhibition, % at 8.34 µM; hit rate 5.9% among 77,000;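 active = mean inhibition above about 93%, with at least 55% of replicates each passing it, limit read from the data, passing the limit was not always enough; inconclusive = only one of those two conditions holds; inactive = neither condition holds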
IDH1 R132H inh = inhibitors of IDH1 R132H reductase, primary screen, biochemical, plate reader, single point; inhibition, % at 10 µM; hit rate 0.18% among 70,000; Isocitrate dehydrogenase [NADP] cytoplasmic (Homo sapiens), O75874; diaphorase/resazurin fluorescence, 60 min; in the data active = inhibition above about 34%; inconclusive = no clear call, values can overlap the other calls; inactive = below about 11%
Target sequence (O75874 whole entry R132H): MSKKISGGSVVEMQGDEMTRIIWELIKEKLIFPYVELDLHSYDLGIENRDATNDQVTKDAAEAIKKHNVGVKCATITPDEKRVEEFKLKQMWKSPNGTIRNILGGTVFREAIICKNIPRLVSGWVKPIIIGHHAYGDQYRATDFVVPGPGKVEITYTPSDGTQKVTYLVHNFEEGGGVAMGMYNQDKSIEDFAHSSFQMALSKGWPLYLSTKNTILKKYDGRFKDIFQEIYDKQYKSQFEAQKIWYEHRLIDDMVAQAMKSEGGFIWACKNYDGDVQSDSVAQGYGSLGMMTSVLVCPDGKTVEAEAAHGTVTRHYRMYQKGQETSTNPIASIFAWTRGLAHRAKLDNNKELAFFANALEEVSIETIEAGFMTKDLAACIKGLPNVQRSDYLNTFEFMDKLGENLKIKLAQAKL
GASC1 inh = inhibitors of GASC-1 (KDM4C) histone demethylase, primary screen, biochemical, single concentration HTS; hit rate 0.15% among 96,000; Lysine-specific demethylase 4C (Homo sapiens), Q9H3R0; inhibition, % at 12.5 µM; GST-KDM4C 2-372, H3K9me3 peptide, LANCE TR-FRET;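 active = mean replicate inhibition above about 25%, with at least 55% of replicates also reaching it, limit read from the data, passing the limit was not always enough; inconclusive = only one of those two conditions met; inactive = neither condition met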
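System: N-terminal GST-fused human GASC-1 (KDM4C) fragment, residues 2-372; amount: enzyme final amount 10 nM; incubation: reaction 30 min RT, detection step 1 h RT; medium: HEPES buffer, pH 7.5, plus ascorbate; technique: LANCE TR-FRET, Eu antibody, ULight-streptavidin, EDTA, ex 340 nm, em 618/671 nm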
T cruzi growth-2 = T. cruzi intracellular proliferation inhibitors, confirmation, cell-based, NIH3T3 host, beta-gal parasite, luminescence, cherry-pick; inhibition, % at 8.35 µM; hit rate 72% among 5,600; shares compounds with T cruzi growth-1; T. cruzi beta-gal in NIH3T3, GalScreen luminescence, 90 h; AID 651739, 2012;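 active = mean replicate inhibition above about 95% and at least 55% of replicates individually reaching it, limit read from the data; inconclusive = only one of the two criteria is met; inactive = neither criterion is met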
T cruzi growth-3 = inhibitors of intracellular T. cruzi replication, confirmation, NIH3T3 host cells, beta-gal parasites, cherry-pick, set 2 | shares compounds with T cruzi growth-1 | T. cruzi beta-gal in NIH3T3, GalScreen luminescence, 90 h | inhibition, % at 2.09 µM | hit rate 21% among 5,600 | AID 651740, 2012;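 active = mean inhibition above about 95%, with at least 55% of replicates also reaching it, limit read from the data; inconclusive = meets just one of the two conditions; inactive = meets neither condition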
NIH3T3 tox = cytotoxicity in mouse NIH/3T3 fibroblasts, confirmation, cytotoxicity control for T. cruzi proliferation inhibitor project, cell-based, cherry-pick, single point. shares compounds with T cruzi growth-1. NIH/3T3 viability, CellTiter-Glo ATP luminescence, 90 h. cytotoxicity (signal decrease), % at 8.35 µM. hit rate 14% among 5,600;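 active = mean signal decrease across replicates above about 35% based on untreated-well scatter, with enough replicates individually passing, limit read from the data; inconclusive = no rule stated though some were filed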
3T3 cytotox 2 = NIH/3T3 fibroblast cytotoxicity, confirmation, cytotoxicity control, cell-based, cherry-pick, single point, set 2; NIH/3T3 viability, CellTiter-Glo ATP luminescence, 90 h; shares compounds with T cruzi growth-1; hit rate 56% among 5,600; inhibition, % at 24.9 µM;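 active = mean loss of cell viability signal at or above a set limit, and enough replicates individually reaching it; inconclusive = meets only the mean limit or only the replicate share; inactive = meets neither condition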
Large screens that a line does not name were inactive (follow-up assays come after a bar, where shown); ! = repeats disagree.

C[C@@H]1CN([C@@H](C)CO)C(=O)c2cc(NC(=O)Nc3ccccc3)ccc2O[C@@H](C)CCCCO[C@H]1CN(C)Cc1ccccc1	none (no result: T cruzi growth-1, IDH1 R132H inh)
C[C@H](CO)N1C[C@H](C)[C@@H](CN(C)Cc2ccc(C(F)(F)F)cc2)Oc2ccc(NS(C)(=O)=O)cc2CC1=O	T cruzi growth-1 118.1 | T cruzi growth-2 109.4 | T cruzi growth-3 103.4 | NIH3T3 tox inactive | 3T3 cytotox 2 47.3
C[C@H]1CN([C@@H](C)CO)S(=O)(=O)c2ccc(C#CC3CC3)cc2O[C@@H]1CN(C)C(=O)Cc1ccncc1	T cruzi growth-1 96.3 (no result: IDH1 R132H inh) | T cruzi growth-2 104.0 | T cruzi growth-3 inactive | NIH3T3 tox inactive | 3T3 cytotox 2 inactive
CC(C)NC(=O)N(C)C[C@@H]1OCCCC[C@@H](C)Oc2ccc(NC(=O)Nc3ccc(C(F)(F)F)cc3)cc2C(=O)N([C@@H](C)CO)C[C@H]1C	none (no result: T cruzi growth-1)
COC(=O)C1=C(C)Nc2ncnn2C1c1cccc(OC)c1OCc1ccccc1 (stereo not given)	none (no result: T cruzi growth-1, GASC1 inh)
C[C@H]1CN([C@@H](C)CO)S(=O)(=O)c2ccc(C3=CCCC3)cc2O[C@@H]1CN(C)C(=O)Nc1ccc2c(c1)OCO2	T cruzi growth-1 109 | T cruzi growth-2 96 | T cruzi growth-3 inactive | NIH3T3 tox inactive | 3T3 cytotox 2 28
C[C@@H]1CN([C@H](C)CO)C(=O)c2c(c3ccccc3n2C)-c2ccccc2CO[C@H]1CN(C)S(=O)(=O)c1ccsc1	T cruzi growth-1 106.6 | T cruzi growth-2 104.9 | T cruzi growth-3 inactive | NIH3T3 tox inactive | 3T3 cytotox 2 inactive
C[C@@H]1CN([C@@H](C)CO)S(=O)(=O)c2ccc(C3=CCCCC3)cc2O[C@H]1CN(C)Cc1ccccc1	T cruzi growth-1 121 | T cruzi growth-2 inactive | T cruzi growth-3 110 | NIH3T3 tox 83 | 3T3 cytotox 2 104
C[C@@H]1CN([C@H](C)CO)C(=O)c2cccc(NC(=O)c3nc4ccccc4s3)c2O[C@H]1CN(C)Cc1ccc(C(=O)O)cc1	none (no result: IDH1 R132H inh)
C[C@@H]1CN([C@@H](C)CO)S(=O)(=O)c2ccc(C#Cc3ccccc3)cc2O[C@@H]1CN(C)S(=O)(=O)c1ccccc1F	T cruzi growth-1 123 | T cruzi growth-2 105 | T cruzi growth-3 109 | NIH3T3 tox inactive | 3T3 cytotox 2 47
OC[C@@H]1[C@H](c2ccc(C#Cc3ccccc3F)cc2)[C@@H]2CN(Cc3cncnc3)CCCCN12	T cruzi growth-1 106.7 (no result: IDH1 R132H inh) | T cruzi growth-2 107.3 | T cruzi growth-3 inactive | NIH3T3 tox 47.4 | 3T3 cytotox 2 103.7
C[C@H](CO)N1C[C@H](C)[C@H](CN(C)Cc2ccc(C(F)(F)F)cc2)OCCCC[C@H](C)Oc2ccc(NC(=O)Nc3cccc4ccccc34)cc2C1=O	none (no result: IDH1 R132H inh)
C[C@H](NC(=O)[C@@H]1N[C@@H]2c3ccc(C4=CCCC4)c(=O)n3C[C@@H]2[C@H]1CO)c1ccccc1	T cruzi growth-1 97 (no result: IDH1 R132H inh) | T cruzi growth-2 inactive | T cruzi growth-3 inactive | NIH3T3 tox inactive | 3T3 cytotox 2 inactive
C[C@@H]1CCCCO[C@@H](CN(C)C(=O)c2ccccc2)[C@@H](C)CN([C@@H](C)CO)C(=O)c2cc(NC(=O)Nc3ccc(C(F)(F)F)cc3)ccc2O1	none (no result: IDH1 R132H inh)
COc1cccc(-c2ccc([C@@H]3[C@H]4CN(C(=O)NC(C)C)CCCCN4[C@H]3CO)cc2)c1	none (no result: IDH1 R132H inh)
O=C(c1ccccn1)N1CC[C@H]2[C@H](CO)Nc3ccc(-c4cccc(F)c4)cc3[C@H]21	none (no result: IDH1 R132H inh)
COc1cccc(S(=O)(=O)N(C)C[C@H]2Oc3cc(C4=CCCCC4)ccc3S(=O)(=O)N([C@@H](C)CO)C[C@@H]2C)c1	none (no result: T cruzi growth-1, IDH1 R132H inh)
CCCC(=O)Nc1ccc2c(c1)C(=O)N(C)[C@@H]1CC[C@@H](CC(=O)NCCc3ccncc3)O[C@@H]1CO2	none (no result: IDH1 R132H inh)
Cc1cccc(-c2ccc([C@H]3[C@@H](CO)N4CCCCN(S(=O)(=O)c5ccccc5C)C[C@H]34)cc2)c1	none (no result: IDH1 R132H inh)
C[C@@H]1CN([C@H](C)CO)S(=O)(=O)c2ccc(-c3ccccc3)cc2O[C@@H]1CN(C)S(=O)(=O)c1ccccc1F	T cruzi growth-1 122 | T cruzi growth-2 100 | T cruzi growth-3 inactive | NIH3T3 tox inactive | 3T3 cytotox 2 36
COc1cccc(NC(=O)N[C@H]2C=C[C@H](CC(=O)Nc3ccccc3)O[C@H]2CO)c1	none (no result: T cruzi growth-1, IDH1 R132H inh)
C[C@H]1CN([C@@H](C)CO)S(=O)(=O)c2ccc(/C=C/c3ccccc3)cc2O[C@H]1CN(C)Cc1ccccc1	T cruzi growth-1 110 (no result: GASC1 inh) | T cruzi growth-2 97 | T cruzi growth-3 113 | NIH3T3 tox inactive | 3T3 cytotox 2 103
C[C@H]1CN([C@@H](C)CO)C(=O)c2cccc(N(C)C)c2O[C@@H]1CN(C)C(=O)Nc1ccc(C(F)(F)F)cc1	none
CCC(C)C(NC(=O)C(C)(C)NC(=O)C(C)(CC)NC(=O)C(N)Cc1c[nH]c2ccccc12)C(=O)NC(=O)CCC(NC(C)=O)C(=O)O (stereo not given)	none (no result: T cruzi growth-1, GASC1 inh)
CCC(=O)N1CCCCN2[C@@H](CO)[C@H](c3ccc(C#CCOC)cc3)[C@@H]2C1	none (no result: IDH1 R132H inh)
CC(=O)N1CCCCN2[C@@H](CO)[C@@H](c3ccc(-c4ccccc4)cc3)[C@@H]2C1	none (no result: IDH1 R132H inh)
CC(C)NC(=O)N1CCCCN2[C@@H](CO)[C@@H](c3ccc(C#Cc4ccccc4F)cc3)[C@@H]2C1	none (no result: IDH1 R132H inh)
Cc1ccc(S(=O)(=O)Nc2ccc3c(c2)C(=O)N([C@H](C)CO)C[C@H](C)[C@@H](CN(C)C(=O)Nc2ccc(C(F)(F)F)cc2)OCCCC[C@H](C)O3)cc1	T cruzi growth-1 108.6 (no result: IDH1 R132H inh) | T cruzi growth-2 105.3 | T cruzi growth-3 113.5 | NIH3T3 tox inactive | 3T3 cytotox 2 inactive
COc1ccc2cc(Br)ccc2c1CC(=O)Nc1cccnc1	none (no result: T cruzi growth-1, GASC1 inh)
C[C@H]1CN([C@@H](C)CO)S(=O)(=O)c2ccc(/C=C/c3ccccc3)cc2O[C@@H]1CN(C)Cc1ccc(C(=O)O)cc1	none
CC(C)CC#Cc1ccc2c(c1)O[C@@H](CN(C)C(=O)Nc1ccccc1)[C@@H](C)CN([C@@H](C)CO)S2(=O)=O	T cruzi growth-1 127 | T cruzi growth-2 111 | T cruzi growth-3 105 | NIH3T3 tox inactive | 3T3 cytotox 2 103
